Screening results: PubChem BioAssay, several laboratories
Shown are actives, neighbours in structure and some others; about 1.5% of the full set was active somewhere.
MT1-MMP act inh – MT1-MMP (human) activation inhibition | HT1080 RFP-PRO-GFP cells, GFP/RFP ratio fluorescence, overnight; percent of plate control window, DMSO zero | GFP/RFP ratio change, % at 20 µM | P50281 | 360,000 compounds, 0.061% hits;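 active = GFP/RFP ratio change of at least 30% with cell ATP level not reduced by more than half and red fluorescence within 50% of control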
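Test system: HT1080 cells expressing an RFP-PRO-GFP fluorescent reporter construct / Compound dosing: single-point 20 µM compound, 1% DMSO / Schedule: cells overnight before dosing, compound overnight, 37 °C, 5% CO2 / Evaluation: GFP/RFP fluorescence ratio / Control set: DMSO and RFP-L50D-GFP cell wells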
CTSL1 counter – blocks F. hepatica cathepsin L1 in PFM18AAP counter-screen; 300,000 compounds, 0.49% hits; recombinant F. hepatica cathepsin L1, Z-Leu-Arg-MCA fluorescence; inhibition, % at 5.96 µM;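 active = inhibition above the mean of all tested compounds plus 3 SD, set per screening campaign, cut at about 17% in these data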;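 also: 0% = plate median of test compound wells and 100% = 1 µM Z-Phe-Ala-diazomethylketone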
NRP1-CendR mod – NRP-1/CendR interaction modulation; O14786; FAM-RPARPAR peptide binding to NRP-1, fluorescence polarization; inhibition, % at 25 µM; 360,000 compounds, 0.85% hits; AID 602438;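 active = inhibition or corrected inhibition above about 18%, plus a signal ratio from 0.5 to 1.5, limit read from the data, passing the limit was not always enough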
DAGLB inh – blocks human DAGLB lipase activity. HEK293T DAGLB membrane lysate, EnzChek fluorogenic substrate. inhibition, % at 5.17 µM. AID 504411. Q8NCG7. 340,000 compounds, 0.059% hits; in the data active = inhibition above about 34%;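 also: 0% = enzyme with vehicle and 100% = wells lacking enzyme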
Target sequence (Q8NCG7 whole entry, looked up): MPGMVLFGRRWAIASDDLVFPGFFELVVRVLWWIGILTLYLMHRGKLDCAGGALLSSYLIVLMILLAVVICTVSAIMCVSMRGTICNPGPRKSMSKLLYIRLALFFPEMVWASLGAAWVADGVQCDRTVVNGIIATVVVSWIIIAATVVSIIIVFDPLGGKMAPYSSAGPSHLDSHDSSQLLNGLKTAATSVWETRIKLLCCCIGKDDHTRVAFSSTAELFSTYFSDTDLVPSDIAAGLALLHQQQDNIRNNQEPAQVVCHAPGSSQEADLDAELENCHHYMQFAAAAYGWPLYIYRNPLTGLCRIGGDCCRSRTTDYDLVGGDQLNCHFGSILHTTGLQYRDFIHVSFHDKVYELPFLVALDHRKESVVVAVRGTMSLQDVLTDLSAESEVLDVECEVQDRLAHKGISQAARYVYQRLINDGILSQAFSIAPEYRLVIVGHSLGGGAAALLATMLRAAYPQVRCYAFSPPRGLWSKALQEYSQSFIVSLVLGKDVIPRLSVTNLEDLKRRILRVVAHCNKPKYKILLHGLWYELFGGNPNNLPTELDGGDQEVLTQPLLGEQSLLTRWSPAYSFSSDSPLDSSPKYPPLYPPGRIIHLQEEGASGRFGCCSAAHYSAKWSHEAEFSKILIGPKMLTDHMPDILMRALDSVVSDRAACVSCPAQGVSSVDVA
UCH37 inh – blocks the human deubiquitinase UCH37; AID 588478; Q9Y5K5; 330,000 compounds, 0.33% hits; purified proteasome/UCH37, Ub-AMC cleavage fluorescence; inhibition, % (concentration not given with the values);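 active = mean inhibition over replicate wells above about 20%, limit read from the data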;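 also: 0% = compound-free wells with enzyme and 100% = wells lacking proteasome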
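Material: human UCH37 enzyme supplied as purified proteasome complex / Amount: 0.15 nM proteasome as dispensed / Buffer or medium: pH 7.4 Tris-HCl (50 mM) with ovalbumin, ATP-MgCl2, DTT / Times: preincubation 30 min, reaction 25 min, room temperature / Technique: AMC fluorescence from Ub-AMC cleavage, excitation 355 nm, emission 460 nm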
Starred values were filed as active, the others as inactive; i = inactive; / = no result given; ! = not active in a repeat.

SMILES	MT1-MMP act inh	CTSL1 counter	NRP1-CendR mod	DAGLB inh	UCH37 inh
Cn1ncc([N+](=O)[O-])c1C(=O)NN=Cc1c[nH]c2ccccc12	/	/	/	/	12.2
CCN(CC)S(=O)(=O)c1ccc(N=NC2=C(O)CCCC2=O)cc1	-5.6	-0.2	26.3*	-0.9	3.0
Cc1ccc(C(=O)NN=C2CCSC2)cc1[N+](=O)[O-]	/	/	/	/	5.2
Cc1cccc(-n2c(C)cc(C=NNC(=O)c3cccc([N+](=O)[O-])c3C)c2C)c1	/	/	/	/	-0.3
CC(=NNC(=O)c1ccc(NS(=O)(=O)c2cccs2)cc1)c1ccc(Cl)cc1	/	/	/	/	6.2
CC(=O)c1c(C)[nH]c(C(=O)OCC(=O)NCc2ccc(Cl)cc2)c1C	-2.9	/	8.6	-0.2	-2.9
Cc1cc(NN=Cc2ccccc2F)c2ccccc2n1	/	/	/	/	-18.9
O=C(NN=C1C2CN3CCN(C2)CC1(c1ccccc1)C3)c1ccc(F)cc1	/	/	/	/	3.0
Cc1csc(NC(C)c2nc3cc(C(F)(F)F)ccc3n2CCOCCO)n1 (stereo not drawn)	2.4	-5.3	32.9*	-0.9	4.9
CC(Nc1nc(-c2ccc(F)cc2)cs1)c1nc2cc(Cl)c(Cl)cc2n1CCOCCO (stereo not drawn)	2.7	0.0	-7.1	-0.1	0.3
CC(=NNC(N)=S)C1(C)CCCCC1	/	/	/	/	5.6
Cc1n[nH]c(=O)nc1NCc1ccco1	2.9	0.4	25.4*	0.4	1.5
Cc1cc(C)nc(Nc2nc(-c3ccccc3)cs2)n1	0.7	0.7	2.2	-3.9	4.9
c1ccc(Cn2c(CNc3nc4ccccc4n3CCN3CCCCC3)nc3ccccc32)cc1	-0.6	-0.4	30.2*	-4.5	-3.1
CCOC(=O)[C@@H]1[C@H]2COc3ccccc3[C@H]2N2C(=O)N(c3cccc(Cl)c3)C(=O)[C@@]12C	-9.8	-5.6	5.2	-7.1	3.0
Cc1ccc(/C=N/NC(=S)N2CCOCC2)cc1	-0.5	27.6*	-16.4	-4.0	/
CCOC(=O)NC(=O)/C(C#N)=C\Nc1sccc1C(=O)OC	-18.8	-2.8	-13.4	-2.1	28.2*
CC(=NN=c1sc2ccccc2n1C)c1ccc(N2CCOCC2)cc1	/	/	/	/	4.9
O=C(O)c1ccccc1CSc1ccccn1	-1.1	-0.9	39.7*	-1.4	0.5
Cc1cc(C(=O)N/N=C\c2cc(C(C)(C)C)ccc2O)n[nH]1	-0.8	1.8	3.9	3.7	/
COc1cc(C=NN=C(N)c2nonc2N)cc(OC)c1OC	/	/	/	/	3.6
O=C(COC(=O)c1ccccc1SCC(=O)N1CCCC1)Nc1ccccc1C(F)(F)F	0.1	-0.7	32.5*	1.4	3.0
C#CCOCCOCCOCCNc1nc(N2CCN(C(=O)[C@H](C(C)C)n3cc(CCO)nn3)CC2)nc(N2CCN(C(=O)[C@H](Cc3ccc(O)cc3)n3cc(CCO)nn3)CC2)n1	1.7	/	28.8*	0.9	-0.3
Cc1ccc2c(c1)-c1c(cnn1CC(=O)N(CCC#N)c1ccccc1)CO2	-0.8	47.0*	0.1	-0.1	1.6
COc1ccc(C(C)=NN=C(C)c2ccc(OC)cc2OC)c(OC)c1	/	/	/	/	-1.2
SMILES	MT1-MMP act inh	CTSL1 counter	NRP1-CendR mod	DAGLB inh	UCH37 inh
N#CC(=NNc1ccc([N+](=O)[O-])cc1)C(=N)N1CCCCC1	/	/	/	/	23.0*
NCCCS(=O)(=O)O	0.2	19.3*!	-7.1	1.5	5.2
O=C(COc1cccc2ccccc12)NN=Cc1ccco1	/	/	/	/	1.3
COc1cc(N)c(C(=O)c2nccc3cc(OC)c(OC)cc23)cc1OC	-1.6	-5.7	3.9	-4.5	5.4
CCOc1ccc(-c2c(C(=O)NN=CC3CC=CCC3)nnn2-c2nonc2N)cc1 (stereo not drawn)	/	/	/	/	-0.4
O=C(O)/C=C/S(=O)(=O)c1ccc2ccccc2c1	-1.9	53.9*	-3.8	-3.1	2.7
CC(/C=N/Nc1nnc(C)c(=O)[nH]1)=C\c1ccccc1	2.3	1.5	23.9*	3.9	/
Cc1ccc(NC2=CC(=O)CC(C)(C)C2)cc1Cl	2.8	3.1	-8.6	-3.0	-0.2
CCOc1ccc2[nH]c(O)c(NC(C)=O)c2c1	2.1	4.0	27.7*	2.8	2.5
COc1ccc(Cc2nnc(NN=Cc3ccc(O)cc3O)[nH]c2=O)cc1OC	/	/	/	/	11.4
COc1cccc(-n2c(=O)n(Cc3ccccc3)c(=O)c3[nH]cnc32)c1	2.1	-2.6	22.1*	0.0	2.2
O=C1N/C(=N/N=Cc2ccccc2)SC1(c1ccccc1)c1ccccc1	/	/	/	/	4.1
Cc1ccc(S(=O)(=O)N(C)c2ccc(OCC(=O)Nc3nc4ccccc4s3)cc2)cc1	-13.4	3.9	25.3*	-2.6	1.0
COc1ccc(-c2csc(/C(C#N)=C\c3ccc(OC)c([N+](=O)[O-])c3)n2)cc1	-9.0	-0.3	4.0	-2.6	-7.2
Cc1noc(NS(=O)(=O)c2ccc(NC(=O)CC34CC5CC(CC(Br)(C5)C3)C4)cc2)c1C	-1.9	19.7*	6.4	4.3	-0.3
C=CCn1c(=N)c(C#N)cc2c(=O)n3ccccc3nc21	6.3	0.8	36.1*	-1.9	-118.2
CC(=O)N1CCN(C(=S)c2ccc([N+](=O)[O-])cc2)CC1	-1.3	-2.2	18.4*	-0.4	4.8
Cc1cc(C(=O)COC(=O)CNC(=O)c2ccc(Cl)c(Cl)c2)c(C)n1Cc1ccco1	-3.0	2.9	-2.1	-6.4	2.0
CC(Oc1cccc(Cl)c1)C(=O)NCc1ccc(S(N)(=O)=O)cc1 (stereo not drawn)	3.2	0.1	30.4*	0.2	-0.8
O=C(CCl)N(CCc1ccccc1)CCc1ccccc1	-6.9	39.5*	-1.0	-1.6	/
O=C(COC(=O)c1cc2ccccc2oc1=O)Nc1ccc(F)cc1F	2.2	30.6*	0.4	0.5	-9.3
CCC1SC(=NN=Cc2ccco2)N(Cc2ccccc2C)C1=O (stereo not drawn)	/	/	/	/	6.6
COc1ccc2ccc(OC)c(C=Nn3cnnc3)c2c1	/	/	/	/	4.0
CCc1cc2c(SCC(=O)c3ccccc3)ncnc2s1	-4.7	18.8*	-3.1	-5.6	-1.3
O=[N+]([O-])c1c(Nc2ccc(O)cc2)cc(Cl)c2nonc12	-4.9	5.5	26.3*	14.1	14.2
SMILES	MT1-MMP act inh	CTSL1 counter	NRP1-CendR mod	DAGLB inh	UCH37 inh
CC(C)NC(=O)Cn1nc(C(F)(F)F)c2c1CCC2	-0.8	3.3	3.6	1.4	4.7
O=C(CSc1nnnn1-c1ccccc1)CC(=O)Nc1ccc(Cl)cc1	-0.8	23.7*	-5.8	-5.6	1.7
CC(C)C[C@H](NC(=O)c1nc[nH]c1C(=O)N[C@@H](CCCCN)C(=O)OC(C)(C)C)C(=O)OC(C)(C)C	1.9	/	-3.8	3.1	-1.9
Cc1cc(-c2ccc(S(=O)(=O)NCc3ccc(Cl)cc3)cc2)on1	1.7	/	28.3*	-2.8	/
O=C(NCCc1ccc(O)cc1)c1ccc(Cl)cc1	-1.9	-2.6	24.1*	-0.5	31.4*
Cc1ccc(SCC(=O)OCC(=O)N(C)C2CCS(=O)(=O)C2)cc1C (stereo not drawn)	-1.2	/	51.0*	3.9	1.2
COc1cc(C=NN2C(=O)c3ccccc3C2=O)ccc1O	/	/	/	/	4.3
